Results: ChEMBL document CHEMBL3286180, “Efficacious inhaled PDE4 inhibitors with low emetic potential and long duration of action for the treatment of COPD” (J Med Chem, 2014)
Values after ≈ are worked out from the molar mass of the structure shown. Active and inactive are the calls of the source. The rule behind the calls is not given here.

Tests used:
[1] = target: 3',5'-cyclic-AMP phosphodiesterase 4B (Homo sapiens, UniProt Q07343); assay: Inhibition of human recombinant PDE4B using [3H]cAMP by packard topcount scintillation counting analysis
3',5'-cyclic-AMP phosphodiesterase 4B, sequence (Q07343 whole entry): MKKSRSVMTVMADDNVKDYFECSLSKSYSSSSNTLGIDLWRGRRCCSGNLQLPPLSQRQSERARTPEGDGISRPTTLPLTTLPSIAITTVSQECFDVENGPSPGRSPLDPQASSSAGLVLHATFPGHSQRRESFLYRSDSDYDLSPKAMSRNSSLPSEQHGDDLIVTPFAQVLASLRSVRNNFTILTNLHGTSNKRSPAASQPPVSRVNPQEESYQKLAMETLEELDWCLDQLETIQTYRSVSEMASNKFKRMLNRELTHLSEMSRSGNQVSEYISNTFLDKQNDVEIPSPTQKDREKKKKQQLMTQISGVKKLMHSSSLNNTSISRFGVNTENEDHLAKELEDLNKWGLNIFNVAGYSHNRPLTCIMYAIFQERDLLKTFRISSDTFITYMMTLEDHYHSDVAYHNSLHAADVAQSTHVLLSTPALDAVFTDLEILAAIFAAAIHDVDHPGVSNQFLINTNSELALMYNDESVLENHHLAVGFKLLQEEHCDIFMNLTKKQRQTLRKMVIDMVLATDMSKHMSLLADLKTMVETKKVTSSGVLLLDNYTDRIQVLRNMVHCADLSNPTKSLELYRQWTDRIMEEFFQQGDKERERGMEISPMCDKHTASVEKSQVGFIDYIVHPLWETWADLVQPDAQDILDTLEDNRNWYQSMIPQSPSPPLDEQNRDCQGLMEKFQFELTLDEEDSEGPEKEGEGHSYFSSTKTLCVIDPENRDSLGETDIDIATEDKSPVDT

[2] = target: Cytochrome P450 3A4 (Homo sapiens, UniProt P08684); assay: Inhibition of CYP3A4 (unknown origin); assay type: ADME
Cytochrome P450 3A4, sequence (P08684 whole entry): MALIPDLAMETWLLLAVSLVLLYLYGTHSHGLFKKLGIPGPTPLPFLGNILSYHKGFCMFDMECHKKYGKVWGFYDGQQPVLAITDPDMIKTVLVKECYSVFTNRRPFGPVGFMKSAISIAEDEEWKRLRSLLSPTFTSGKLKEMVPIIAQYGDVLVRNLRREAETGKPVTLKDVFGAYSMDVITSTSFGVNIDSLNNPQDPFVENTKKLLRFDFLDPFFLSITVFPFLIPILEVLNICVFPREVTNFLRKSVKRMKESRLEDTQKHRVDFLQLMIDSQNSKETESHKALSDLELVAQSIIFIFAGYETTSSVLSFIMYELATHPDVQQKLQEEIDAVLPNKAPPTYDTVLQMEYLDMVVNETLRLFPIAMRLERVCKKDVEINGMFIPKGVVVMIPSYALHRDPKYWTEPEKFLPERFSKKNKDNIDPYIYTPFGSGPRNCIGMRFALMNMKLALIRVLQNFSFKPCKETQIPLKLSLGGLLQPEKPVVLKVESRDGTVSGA

[3] = Half life in rat at 1 mg/kg, iv; assay type: ADME, organism-based; set-up: dose 1 mg/kg, route intravenous; conditions: in vivo
Outline: (§1)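 Rat pharmacokinetics were run at 1 mg/kg, given iv or by intratracheal instillation, with 2−3 animals per study.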

[4] = Clearance in rat at 1 mg/kg, iv; assay type: ADME, organism-based; set-up: dose 1 mg/kg, route intravenous; conditions: in vivo; outline: as §1
[5] = target: Cytochrome P450 2C9 (Homo sapiens, UniProt P11712); assay: Inhibition of CYP2C9 (unknown origin); assay type: ADME
Cytochrome P450 2C9, sequence (P11712 whole entry): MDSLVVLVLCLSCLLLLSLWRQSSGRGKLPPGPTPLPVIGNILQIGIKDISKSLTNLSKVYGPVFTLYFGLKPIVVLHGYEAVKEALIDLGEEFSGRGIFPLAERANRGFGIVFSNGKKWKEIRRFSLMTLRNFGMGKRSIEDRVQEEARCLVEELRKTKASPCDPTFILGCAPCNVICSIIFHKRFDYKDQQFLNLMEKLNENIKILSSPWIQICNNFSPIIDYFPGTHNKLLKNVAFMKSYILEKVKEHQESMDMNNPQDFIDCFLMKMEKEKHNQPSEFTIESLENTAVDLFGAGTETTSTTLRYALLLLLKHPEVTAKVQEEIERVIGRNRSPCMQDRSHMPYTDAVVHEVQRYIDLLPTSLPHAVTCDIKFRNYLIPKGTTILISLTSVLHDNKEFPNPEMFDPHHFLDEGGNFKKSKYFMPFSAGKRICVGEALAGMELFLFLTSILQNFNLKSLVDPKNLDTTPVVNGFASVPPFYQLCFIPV

[6] = system: PBMC; assay: Antiinflammatory activity in human PBMC assessed as inhibition of LPS-induced TNFalpha production after 20 hrs by fluorescence linked immunosorbant assay; assay type: functional, cell-based
[7] = Volume of distribution at steady state in rat at 1 mg/kg, iv; assay type: ADME, organism-based; set-up: dose 1 mg/kg, route intravenous; conditions: in vivo, read-out: Vdss
[8] = system: Rattus norvegicus; assay: Apparent volume of distribution in rat at 1 mg/kg, iv; assay type: ADME, organism-based; set-up: dose 1 mg/kg, route intravenous; conditions: in vivo; outline: as §1
[9] = Fraction unbound in human plasma; assay type: ADME, cell-free
[10] = Lipophilicity, log D of the compound; assay type: physicochemical; conditions: octanol/water
[11] = Aqueous solubility of the compound at pH 7.4; assay type: physicochemical; conditions: aqueous medium
[12] = system: Rattus norvegicus; assay: Antiinflammatory activity in Sprague-Dawley rat assessed as inhibition of LPS-induced bronchoalveolar lavage neutrophils at 0.03 mg/ml, inhalation administered as nebulized suspension; assay type: functional, organism-based
Outline: (§2)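 Rats were given the compound as an aqueous nebulized aerosol by nose-only inhalation 30 min before LPS challenge. Dose is expressed as mg/mL nebulizer concentration. Lung neutrophilia was the readout, and terminal lung concentration (nM) was measured. Groups held 8−10 animals per treatment.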

[13] = target: Cytochrome P450 2D6 (Homo sapiens, UniProt P10635); assay: Inhibition of CYP2D6 (unknown origin); assay type: ADME
Cytochrome P450 2D6, sequence (P10635 whole entry): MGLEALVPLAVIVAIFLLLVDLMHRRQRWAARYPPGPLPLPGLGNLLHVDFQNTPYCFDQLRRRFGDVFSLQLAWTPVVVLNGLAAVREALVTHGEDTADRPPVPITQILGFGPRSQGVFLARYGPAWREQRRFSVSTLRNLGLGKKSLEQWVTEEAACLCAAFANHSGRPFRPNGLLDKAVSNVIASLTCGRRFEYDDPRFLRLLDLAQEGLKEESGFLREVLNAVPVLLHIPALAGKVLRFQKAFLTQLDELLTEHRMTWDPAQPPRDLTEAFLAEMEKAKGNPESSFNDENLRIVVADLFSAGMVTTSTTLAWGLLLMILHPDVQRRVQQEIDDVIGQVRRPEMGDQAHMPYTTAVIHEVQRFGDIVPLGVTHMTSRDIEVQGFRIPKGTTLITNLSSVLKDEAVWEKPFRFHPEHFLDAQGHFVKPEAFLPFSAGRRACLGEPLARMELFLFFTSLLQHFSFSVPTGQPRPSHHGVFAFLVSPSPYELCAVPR

[14] = system: Rattus norvegicus; assay: Antiinflammatory activity in Sprague-Dawley rat assessed as inhibition of LPS-induced bronchoalveolar lavage neutrophils measured as LPS duration at 0.1 mg/ml, inhalation administered as nebulized suspension; assay type: functional, organism-based
Outline: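 Duration protocol: rats received a nose-only inhalation of nebulized aqueous compound solution 12 h before LPS challenge. Dose is expressed as mg/mL nebulizer concentration. Readout was LPS-induced pulmonary neutrophilia, with terminal lung concentration (nM) measured. Groups held 8−10 animals per treatment.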

[15] = target: Cytochrome P450 2C19 (Homo sapiens, UniProt P33261); assay: Inhibition of CYP2C19 (unknown origin); assay type: ADME
Cytochrome P450 2C19, sequence (P33261 whole entry): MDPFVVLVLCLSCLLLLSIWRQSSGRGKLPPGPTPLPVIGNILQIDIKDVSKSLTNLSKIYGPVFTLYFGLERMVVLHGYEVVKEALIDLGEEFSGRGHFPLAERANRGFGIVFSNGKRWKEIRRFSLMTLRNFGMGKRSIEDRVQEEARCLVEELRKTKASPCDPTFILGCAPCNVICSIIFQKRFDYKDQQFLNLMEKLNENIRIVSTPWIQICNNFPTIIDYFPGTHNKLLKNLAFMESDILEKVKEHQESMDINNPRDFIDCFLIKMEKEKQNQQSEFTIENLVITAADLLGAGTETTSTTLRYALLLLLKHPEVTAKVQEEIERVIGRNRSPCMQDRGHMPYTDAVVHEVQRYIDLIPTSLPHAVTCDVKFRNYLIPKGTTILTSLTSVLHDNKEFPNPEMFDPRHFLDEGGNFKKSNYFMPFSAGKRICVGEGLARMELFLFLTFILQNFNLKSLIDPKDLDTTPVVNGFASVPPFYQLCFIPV

[16] = target: T1, Cytochrome P450 1A2 (Homo sapiens, UniProt P05177); assay: Inhibition of CYP1A2 (unknown origin); assay type: ADME
T1 sequence (P05177 whole entry): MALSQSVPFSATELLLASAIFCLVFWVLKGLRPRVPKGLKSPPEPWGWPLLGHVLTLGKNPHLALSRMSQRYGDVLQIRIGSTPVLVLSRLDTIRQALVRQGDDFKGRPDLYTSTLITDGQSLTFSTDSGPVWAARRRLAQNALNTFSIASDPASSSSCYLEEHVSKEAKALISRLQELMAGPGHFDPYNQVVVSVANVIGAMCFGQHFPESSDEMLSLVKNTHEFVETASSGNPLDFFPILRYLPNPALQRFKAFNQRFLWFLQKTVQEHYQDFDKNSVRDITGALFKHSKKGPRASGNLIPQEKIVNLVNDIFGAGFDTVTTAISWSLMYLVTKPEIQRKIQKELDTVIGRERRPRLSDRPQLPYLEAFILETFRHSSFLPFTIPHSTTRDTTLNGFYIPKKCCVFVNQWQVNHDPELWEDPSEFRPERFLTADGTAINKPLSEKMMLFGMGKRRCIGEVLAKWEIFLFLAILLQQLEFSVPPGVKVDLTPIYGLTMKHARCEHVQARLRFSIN

[17] = system: Rattus norvegicus; assay: Antiinflammatory activity in nasally dosed Sprague-Dawley rat assessed as inhibition of LPS-induced bronchoalveolar lavage neutrophils measured as lung concentration administered as […]; assay type: functional
Outline: (§3)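 ED80 was derived from the nose-only nebulized-solution dose response in rats dosed 30 min before LPS challenge, with neutrophilia as the readout. ED80 is given as nebulizer concentration, as the matching terminal total lung concentration, and as lung deposited dose estimated from measured filter sample and terminal lung levels.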

[18] = system: Rattus norvegicus; assay: Antiinflammatory activity in nasally dosed Sprague-Dawley rat assessed as inhibition of LPS-induced bronchoalveolar lavage neutrophils measured as nebulizer concentration administered as […]; assay type: functional; outline: as §3
[19] = system: Rattus norvegicus; assay: Antiinflammatory activity in nasally dosed Sprague-Dawley rat assessed as inhibition of LPS-induced bronchoalveolar lavage neutrophils measured as lung deposited dose administered as […]; assay type: functional; outline: as §3
[20] = system: Rattus norvegicus; assay: Antiinflammatory activity in Sprague-Dawley rat assessed as inhibition of LPS-induced bronchoalveolar lavage neutrophils at 1 mg/ml, inhalation administered as nebulized suspension; assay type: functional, organism-based; outline: as §2

SMILES | IC50 [1] | IC50 [2] | half-life [3] | clearance [4] | IC50 [5] | Vd [7] | Vz/F [8] | fraction unbound [9] | logD [10] | solubility [11] | IC50 [6] | also measured
Cc1cc(C)n2ncc(C(=O)N[C@H]3CC[C@@H](NC(=O)c4cc(F)cnc4Oc4cccc(-c5ccc(O)cc5CN5CCOCC5)c4)CC3)c2n1 | 0.0501 nM | – | – | – | – | – | – | – | – | – | – | –
CN(C)Cc1cc(O)ccc1-c1cccc(Oc2ncc(F)cc2C(=O)N[C@H]2CC[C@@H](NC(=O)c3cccc4ocnc34)CC2)c1 | 0.316 nM | – | – | – | – | – | – | – | – | – | – | –
CN(C)Cc1cc(O)ccc1-c1cccc(Oc2ncc(F)cc2C(=O)N[C@H]2CC[C@@H](NC(=O)c3cccc4oc(=O)[nH]c34)CC2)c1 | 20 nM | – | – | – | – | – | – | – | – | – | – | –
Cc1cc(C(=O)N[C@H]2CC[C@@H](NC(=O)c3cc(F)cnc3Oc3cccc(-c4ccc(CCN5CCC(N6CCCC6)CC5)cc4)c3)CC2)nn1C | 0.0398 nM | > 1000 nM | 9 h | 74 mL/min/kg | > 1000 nM | 44 L/kg | 59 L/kg | 0.042 | 2.4 | 120 µM (≈ 84.9 µg/mL) | 0.0316 nM | IC50 [13]: > 1000 nM; inhibition [14]: Active; IC50 [15]: > 1000 nM; IC50 [16]: > 1000 nM
Cc1cccc2nc(C(=O)N[C@H]3CC[C@@H](NC(=O)c4cc(F)cnc4Oc4cccc(-c5ccc(CN6CCC(N7CCCC7)CC6)cc5)c4)CC3)cn12 | 0.0398 nM | > 1000 nM | 12 h | 79 mL/min/kg | > 1000 nM | 60 L/kg | 80 L/kg | 0.02 | 3.2 | > 1400 µM | 0.251 nM | IC50 [13]: > 1000 nM; inhibition [20]: Active; IC50 [15]: > 1000 nM; IC50 [16]: > 1000 nM
Cc1cc(C(=O)N[C@H]2CC[C@@H](NC(=O)c3cc(F)cnc3Oc3cccc(-c4cc(O)cc(CN5C[C@@H](C)N[C@@H](C)C5)c4)c3)CC2)nn1C | – | – | – | – | – | – | – | 0.35 | 2.2 | > 1500 µM | 0.398 nM | –

Continued, in another order:

IC50 [1] | IC50 [2] | half-life [3] | clearance [4] | IC50 [5] | Vd [7] | Vz/F [8] | fraction unbound [9] | logD [10] | solubility [11] | SMILES | IC50 [6] | also measured
0.0316 nM | – | – | – | – | – | – | – | – | – | Cc1csc(C(=O)N[C@H]2CC[C@@H](NC(=O)c3cc(F)cnc3Oc3cccc(-c4ccc(CN5C[C@@H](C)N[C@@H](C)C5)cc4)c3)CC2)n1 | – | –
– | 398 nM | 5.8 h | 58 mL/min/kg | > 1000 nM | 13 L/kg | 30 L/kg | 0.045 | 2.7 | 580 µM (≈ 392 µg/mL) | C[C@@H]1CN(Cc2ccc(-c3cccc(Oc4ncc(F)cc4C(=O)N[C@H]4CC[C@@H](NC(=O)c5cc6ccccn6n5)CC4)c3)cc2)C[C@H](C)N1 | 0.0794 nM | inhibition [12]: Active
– | – | – | – | – | – | – | 0.16 | 2.3 | 970 µM (≈ 650 µg/mL) | Cc1cc(C(=O)N[C@H]2CC[C@@H](NC(=O)c3cc(F)cnc3Oc3cccc(-c4ccc(O)c(CN5C[C@@H](C)N[C@@H](C)C5)c4)c3)CC2)nn1C | 0.0316 nM | –
– | – | – | – | – | – | – | 0.18 | 2.1 | > 1500 µM | Cc1cc(C(=O)N[C@H]2CC[C@@H](NC(=O)c3cc(F)cnc3Oc3cccc(-c4cccc(CN5C[C@@H](C)N[C@@H](C)C5)c4)c3)CC2)nn1C | 0.0794 nM | –
0.02 nM | > 1000 nM | 7 h | 68 mL/min/kg | > 1000 nM | 21 L/kg | 41 L/kg | 0.045 | 2.6 | 130 µM (≈ 88.6 µg/mL) | Cc1cc(C(=O)N[C@H]2CC[C@@H](NC(=O)c3cc(F)cnc3Oc3cccc(-c4ccc(CCCN5C[C@@H](C)N[C@@H](C)C5)cc4)c3)CC2)nn1C | 0.0631 nM | IC50 [13]: > 1000 nM; ED80 [17]: 60 nM; ED80 [18]: 50 µg/mL (≈ 73.3 µM); ED80 [19]: 0.6 µg/kg; inhibition [14]: Active; IC50 [15]: > 1000 nM; IC50 [16]: > 1000 nM; inhibition [12]: Active
